Test results reported in article PMC3966493 (Chemistry & biology, 2013).
Ends that are not written are not given here. * marks the point of attachment. FITC = O=C1OC2(c3ccc(O)cc3Oc3cc(O)ccc32)c2ccc(NC(=S)*)cc21

Tests used:
EphA4 LBD [1] = target: T1, EphA4 LBD (Homo sapiens, UniProt P54764); test: Protein NMR 2D [15N,1H]-HSQC chemical shift perturbation / titration; format: binding; settings: for binding of individual side-chain fragments by 2D HSQC: perturbations observable only at higher ligand concentrations (3 mM)
In short: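 15N-labelled EphA4 LBD (M9 medium with (15NH4)2SO4) at 50 µM was used. 2D [15N,1H]-HSQC spectra (32 scans, 2,048 × 128 complex points, 300 K) were recorded with and without test compound. Shifts were computed as Δδ = √[(Δ1H)² + (0.17·Δ15N)²]. For Kd, compound was titrated stepwise and Δδ was fitted to a quadratic binding equation.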

EphA4 LBD [2] = target: T1, EphA4 LBD; test: Fluorescence polarization assay; format: binding; settings: 5 µM FITC-KYL, 2 µM EphA4 LBD
In short: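 Human EphA4 LBD (residues 29–209), His-tag purified from E. coli Rosetta-gami (DE3), at 2 µM final, was preincubated 10 min at room temperature with varying test compound in PBS pH 7.2. N-terminally FITC-labelled KYL peptide (5 µM final) was added. After 30 min at room temperature, polarization (mP) was read at ex/em 480/535 nm. Unlabelled KYL served as positive control, DMSO as negative.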

[3] = target: human EphA4 ligand-binding domain (residues 29-209) (human, UniProt P54764 29-209); test: fluorescence polarisation
Chain of human EphA4 ligand-binding domain (residues 29-209) (P54764 29-209): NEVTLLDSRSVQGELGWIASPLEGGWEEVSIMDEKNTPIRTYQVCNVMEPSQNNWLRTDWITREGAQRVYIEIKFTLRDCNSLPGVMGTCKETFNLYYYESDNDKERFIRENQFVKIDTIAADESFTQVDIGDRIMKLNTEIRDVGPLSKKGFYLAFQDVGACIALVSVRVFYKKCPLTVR

T1 sequence (P54764 29-209): as above

Cc1ccc(Cl)cc1 [4-chlorotoluene]
binding of individual side-chain fragments by 2D HSQC (EphA4 LBD [1]): weak binding affinities

KYLP
binding by 2D [15N,1H]-HSQC chemical shift perturbation (EphA4 LBD [1]; 50 µM EphA4 LBD, 100 µM compound): inactive | IC50 by FPA (EphA4 LBD [2]): inactive

Cc1c[nH]c2ccccc12 [3-methylindole]
binding of individual side-chain fragments by 2D HSQC (EphA4 LBD [1]): weak binding affinities

{FITC}-KYLPYWPVLSSL [FITC-labeled KYL peptide]
binding result [3]: binds
